Measured values: ChEMBL document CHEMBL6127074, “Isolation and Characterization of the Cyanobacterial Macrolide Glycoside Moorenaside, an Anti-Inflammatory Analogue of Aurisides Targeting the Keap1/Nrf2 Pathway” (J Nat Prod, 2024)
The source made the active and inactive calls. The rule behind the calls is not given here.

What was measured:
KB = experiment: Antiproliferative activity against human KB cells; assay type: functional, cell-based
LoVo = experiment: Antiproliferative activity against human LoVo cells; assay type: functional, cell-based
[1] = system: Trypanosoma brucei rhodesiense; experiment: Antiparasitic activity against Trypanosoma brucei rhodesiense; assay type: functional, organism-based
HEK293 [2] = experiment: Cytotoxicity against HEK293 ARE-luc cells at 1 to 32 uM incubated for 24 hrs by MTT assay; assay type: toxicity, cell-based; details: human, hek293, 24 h, dose 1-32 µM
In short: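 HEK293 ARE-luc cells seeded 10,000/well and left overnight, then treated with half-log dilutions from 32 μM, tBHQ 10 μM, or 0.5% DMSO for 24 h. Viability was read by MTT; mean ± SD, n = 3.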

HEK293 [3] = experiment: Activation of Nrf2-ARE pathway in HEK293 cells transfected with firefly luciferase reporter assessed as fold increase in Nrf2 activity at 32 uM incubated for 24 hrs by ARE luciferase reporter gene based microplate reader assay; assay type: cell-based; details: Homo sapiens, filed as activator
In short: (§1)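 HEK293 cells stably carrying an ARE-driven firefly luciferase reporter, grown in DMEM with 10% FBS at 37 °C and 5% CO2, seeded 10,000/well and left overnight. Half-log serial dilutions from 32 μM were added, with tBHQ (10 μM) as positive control and 0.5% DMSO as vehicle. Luminescence was read with BriteLite reagent after 24 h and expressed as fold activity; n = 3.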

HEK293 [4] = experiment: Activation of Nrf2-ARE pathway in HEK293 cells transfected with firefly luciferase reporter assessed as fold increase in Nrf2 activity at 10 uM incubated for 24 hrs by ARE luciferase reporter gene based microplate reader assay; assay type: cell-based; details: Homo sapiens, filed as activator; in short: as §1
RAW264.7 [5] = experiment: Anti-inflammatory activity in LPS induced mouse RAW264.7 cells assessed as reduction in NO production at 32 uM preincubated for 1 hr followed by LPS stimulation and measured after 24 hrs by Griess reagent based plate reader assay; assay type: functional, cell-based; details: time 25.0 hrs
In short: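 RAW264.7 cells seeded 20,000/well, pretreated 1 h with half-log dilutions from 32 μM (0.5% DMSO vehicle), then stimulated with LPS 1 μg/mL. Unstimulated controls were included. After 24 h the supernatant was mixed with Griess reagent and absorbance read at 540 nm. NO was calculated from a nitrite standard curve. Mean ± SD, n = 3, t-test against DMSO + LPS.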

RAW264.7 [6] = experiment: Cytotoxicity against mouse RAW264.7 cells at 32 uM incubated for 24 hrs by MTT assay; assay type: toxicity, cell-based; details: raw264.7, 24 h
In short: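 RAW264.7 cells seeded 20,000/well and treated for 24 h with half-log dilutions from 32 μM together with LPS 1 μg/mL (0.5% DMSO vehicle). Viability was read by MTT in parallel with the NO assay; mean ± SD, n = 3.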

RAW264.7 [7] = experiment: Anti-inflammatory activity in LPS induced mouse RAW264.7 cells assessed as fold increase in Nqo1 transcript level at 32 uM preincubated for 1 hr followed by LPS stimulation and measured after 12 hrs by TaqMan analysis; assay type: functional; details: time 13 hrs
In short: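 RAW264.7 cells seeded 175,000/well, given fresh medium, pretreated 1 h with half-log dilutions from 32 μM (0.5% DMSO vehicle), then stimulated with LPS 1 μg/mL for 12 h. Unstimulated wells were run alongside. RNA was extracted and reverse transcribed with oligo(dT), then measured by TaqMan qPCR for Nqo1 and iNos with actin as the endogenous control. Mean ± SD, n = 3, two-tailed unpaired t-test against DMSO + LPS.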

HCT-116 = experiment: Antiproliferative activity against human HCT-116 cells assessed as cell viability at 32 uM incubated for 48 hrs by MTT assay; details: HCT-116, 48 h

**Q.** Which results are given for `CO[C@@H]1[C@@H](OC)[C@@H](O)[C@H](O[C@H]2C[C@@]3(O)CC(=O)O[C@@](C)(CC/C=C/C=C/Br)C[C@H](O)[C@@H](C)CC[C@H](O3)[C@@H]2C)O[C@H]1C`?
**A.** IC50 (KB): 4.3 µM; IC50 (LoVo): 15 µM

**Q.** How did the IC50 [1] turn out when `CCCCC/C=C/C=C/[C@H]1OC(=O)C[C@@H]2O[C@H](C[C@H](O)C[C@H](C)C[C@@H](O)C1(C)C)C[C@H](O[C@@H]1OC[C@@H](OC)[C@H](O)[C@H]1O)C2(C)C` was run?
**A.** Its IC50 is 11 µM.

**Q.** With `C=CCCC/C=C/C=C/[C@H]1OC(=O)C[C@@H]2O[C@H](C[C@H](O)C[C@H](C)C[C@@H](O)C1(C)C)C[C@H](O[C@@H]1OC[C@@H](OC)[C@H](O)[C@H]1O)C2(C)C` as the molecule, how does the IC50 [1] read?
**A.** The IC50 was 11 µM.

**Q.** `CO[C@@H]1[C@@H](O)[C@@H](OC)[C@H](O[C@@H]2C[C@H]3O[C@@](O)(C2)[C@H](C)C(=O)O[C@@H](/C=C/C=C/Br)C/C(C)=C/C(=O)C3(C)C)O[C@H]1C` was tested. Which Activity (HEK293 [2]) did it give?
**A.** Its Activity is “Non-Toxic”.

**Q.** And the fold change (FC) (HEK293 [3])?
**A.** Its fold change (FC) is 7.7.

**Q.** And the fold change (FC) (HEK293 [4])?
**A.** The fold change (FC) was 2.5.

**Q.** What about the Activity (RAW264.7 [5]) of the same molecule?
**A.** Its Activity is “Active”.

**Q.** What about the Activity (RAW264.7 [6]) of the same molecule?
**A.** Its Activity is “Non-Toxic”.

**Q.** What about the “fold change (FC)” value (RAW264.7 [7]) of the same molecule?
**A.** Its value is 5.

**Q.** What about the viability at 32 µM (HCT-116) of the same molecule?
**A.** Its viability at 32 µM is 55%.
